Results published in paper PMC10360043 (FASEB journal : official publication of the Federation of …, 2023).
One block for each molecule: values may come before it.

What was measured:
ERp5 = target: T1, ERp5 (Homo sapiens, UniProt Q15084); assay: Insulin-based turbidimetric assay, ERp5; type: biochemical; conditions: insulin turbidity assay, 6-point dose curve
T1 sequence (Q15084 20-440): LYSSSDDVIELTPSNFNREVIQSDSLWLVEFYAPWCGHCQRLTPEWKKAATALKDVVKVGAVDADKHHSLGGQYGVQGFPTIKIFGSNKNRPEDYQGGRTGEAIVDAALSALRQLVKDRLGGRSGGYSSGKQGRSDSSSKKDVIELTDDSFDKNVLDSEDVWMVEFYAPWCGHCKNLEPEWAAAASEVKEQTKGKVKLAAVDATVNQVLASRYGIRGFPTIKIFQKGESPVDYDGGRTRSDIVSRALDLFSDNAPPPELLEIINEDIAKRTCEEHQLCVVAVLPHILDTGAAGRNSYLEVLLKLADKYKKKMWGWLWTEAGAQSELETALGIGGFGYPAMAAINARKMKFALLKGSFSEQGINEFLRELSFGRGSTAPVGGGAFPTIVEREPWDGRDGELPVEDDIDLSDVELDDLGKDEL
Method in brief: (§1)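 Recombinant enzymes were purchased. Test compound was tested as a 6-point dilution series with enzyme at 10 μg/mL final (ERp5 at 30 μg/mL), 125 μM bovine recombinant insulin, 2 mM EDTA and 100 mM potassium phosphate. The reaction was started with 0.3 mM DTT, and insulin aggregation turbidity was read every minute for 75 min.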

plasma thiol isomerase = assay: Plasma thiol isomerase activity of patients; type: in vivo, human; conditions: day 28 versus day 0, 40 mg twice daily
[1] = Pilot clinical trial, adverse events; type: in vivo, human; conditions: 40 mg twice daily, four women
OVCAR8 tumors [2] = assay: OVCAR8 xenograft with cisplatin and gemcitabine; type: in vivo, NOG mice
OVCAR8 cells = assay: PrestoBlue cell viability, OVCAR8; type: cell-based, human; conditions: for OVCAR8 cell viability, time course: concentrations and timepoints used in Figure 4A and B
[3] = test system: PDI, ERp5, ERp57, and ERp72 levels in OVCAR8 cells; assay: Western blot of thiol isomerase levels in OVCAR8 cells; type: cell-based, human; conditions: 10 μM and 30 μM, 1 hour
Gab1 = Gab1 phosphorylation after EGF stimulation; type: cell-based, human
ERp57 = target: T2, ERp57 (Homo sapiens, UniProt P30101); assay: Insulin-based turbidimetric assay, ERp57; type: biochemical; conditions: insulin turbidity assay, 6-point dose curve
T2 sequence (P30101 25-505): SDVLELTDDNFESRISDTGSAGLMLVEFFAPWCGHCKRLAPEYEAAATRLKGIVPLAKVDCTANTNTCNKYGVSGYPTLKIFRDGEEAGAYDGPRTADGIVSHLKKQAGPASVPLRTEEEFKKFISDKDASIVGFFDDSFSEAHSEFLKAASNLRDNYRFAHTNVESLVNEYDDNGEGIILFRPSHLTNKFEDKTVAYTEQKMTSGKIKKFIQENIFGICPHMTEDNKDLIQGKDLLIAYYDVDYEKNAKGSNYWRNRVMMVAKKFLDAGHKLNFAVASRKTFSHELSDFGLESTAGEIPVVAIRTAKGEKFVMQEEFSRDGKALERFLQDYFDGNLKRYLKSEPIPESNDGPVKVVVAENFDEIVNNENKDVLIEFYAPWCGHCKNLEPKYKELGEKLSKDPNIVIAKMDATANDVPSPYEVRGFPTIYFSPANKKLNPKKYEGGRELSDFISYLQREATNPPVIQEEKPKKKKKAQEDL
Method in brief: as §1

ERp72 = target: T3, ERp72 (Homo sapiens, UniProt P13667); assay: Insulin-based turbidimetric assay, ERp72; type: biochemical; conditions: insulin turbidity assay, 6-point dose curve
T3 sequence (P13667 21-645): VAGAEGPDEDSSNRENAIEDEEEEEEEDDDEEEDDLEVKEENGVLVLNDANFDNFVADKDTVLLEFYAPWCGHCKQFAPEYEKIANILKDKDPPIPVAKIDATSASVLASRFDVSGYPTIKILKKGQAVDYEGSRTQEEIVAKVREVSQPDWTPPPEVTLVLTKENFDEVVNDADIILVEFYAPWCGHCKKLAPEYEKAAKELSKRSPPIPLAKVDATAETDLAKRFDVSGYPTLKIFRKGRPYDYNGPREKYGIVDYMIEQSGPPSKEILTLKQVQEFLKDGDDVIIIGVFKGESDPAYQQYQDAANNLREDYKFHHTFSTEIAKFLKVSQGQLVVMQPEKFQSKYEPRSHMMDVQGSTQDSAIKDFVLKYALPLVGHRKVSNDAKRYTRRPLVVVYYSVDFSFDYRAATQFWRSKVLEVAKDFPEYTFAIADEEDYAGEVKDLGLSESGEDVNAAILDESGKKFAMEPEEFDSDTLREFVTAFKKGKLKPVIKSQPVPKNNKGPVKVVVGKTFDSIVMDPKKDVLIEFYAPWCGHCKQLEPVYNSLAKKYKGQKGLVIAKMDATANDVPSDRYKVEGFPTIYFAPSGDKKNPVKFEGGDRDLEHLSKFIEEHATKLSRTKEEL
Method in brief: as §1

CA-125 = assay: Pilot clinical trial, CA-125 in relapsed ovarian cancer; type: in vivo, human
PDI = PDI (Homo sapiens, UniProt P07237); assay: Insulin-based turbidimetric assay, PDI; type: biochemical; conditions: insulin turbidity assay, 6-point dose curve
Method in brief: as §1

LTR2 receptor = conditions: cited from earlier work
HEK293 cell line = assay: PrestoBlue cell viability, HEK293; type: cell-based; conditions: Homo sapiens, HEK293, read-out: cell viability IC50
Method in brief: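 HEK293 cells were maintained in high-glucose DMEM with 4 mM glutamine and 10% FBS. Cells were plated at 5,000 per well and grown 24 h, then exposed to test compound or vehicle for 2–24 h. PrestoBlue was added for 10–20 min at 37°C, and fluorescence was read (ex 560/em 590 nm). Signal was expressed as percent of control.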

[4] = 40 mg, oral ingestion; cited from earlier work
OVCAR8 tumors [5] = assay: OVCAR8 xenograft in NOG mice; type: in vivo; conditions: 30 mg/kg i.p. daily
[6] = test system: tissue factor dependent Factor Xa generation; assay: Factor Xa generation assay on OVCAR8 cells; type: cell-based, human; conditions: 1, 3, 10, and 30 µM, 30 minutes; significant at 10 and 30 µM
EGFR = EGFR phosphorylation after EGF stimulation; type: cell-based, human; conditions: for decrease of EGFR phosphorylation: then EGF, OVCAR8
Method in brief: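 OVCAR8 cells, grown to confluence, were serum-starved, exposed to test compound for 1 or 4 h, then stimulated with EGF (100 ng/mL final). Whole-cell extracts were made in M-PER, protein was quantified by Bradford, and samples were run on SDS-PAGE and transferred to PVDF. Blots were blocked in 5% milk/TBS, probed with anti-pEGFR-Y1068 and an HRP secondary in 3% BSA/TBS-0.1% Tween 20. Student's t-test versus the EGF control.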

[7] = double the FDA approved dose for asthma; cited from earlier work
LTR1 receptor = conditions: cited from earlier work

Sequence of PDI (P07237 18-508): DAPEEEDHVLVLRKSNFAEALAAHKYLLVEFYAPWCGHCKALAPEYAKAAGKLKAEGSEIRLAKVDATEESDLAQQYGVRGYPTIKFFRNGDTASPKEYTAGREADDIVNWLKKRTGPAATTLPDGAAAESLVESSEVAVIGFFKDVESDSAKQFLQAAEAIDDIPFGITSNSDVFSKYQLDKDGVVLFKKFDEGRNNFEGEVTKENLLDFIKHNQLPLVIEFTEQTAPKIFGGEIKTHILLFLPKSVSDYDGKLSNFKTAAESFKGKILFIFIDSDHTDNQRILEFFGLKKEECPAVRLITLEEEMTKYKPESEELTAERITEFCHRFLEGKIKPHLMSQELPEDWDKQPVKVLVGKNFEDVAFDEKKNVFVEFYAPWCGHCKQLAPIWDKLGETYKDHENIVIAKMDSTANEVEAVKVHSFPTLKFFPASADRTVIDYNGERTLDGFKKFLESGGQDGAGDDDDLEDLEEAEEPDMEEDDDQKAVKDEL

- inhibition of ERp5 (ERp5): concentration-dependent manner
- reduction of plasma thiol isomerase activity (plasma thiol isomerase): three out of four patients
- IC50 (OVCAR8 cells; Homo sapiens, OVCAR-8, read-out: cell viability IC50): 12 µM
- inhibition of ERp57 (ERp57): concentration-dependent manner
- inhibition of ERp72 (ERp72): concentration-dependent manner
- inhibition of PDI (PDI): concentration-dependent manner
Molecule: COc1cc(C(=O)NS(=O)(=O)c2ccccc2C)ccc1Cc1cn(C)c2ccc(NC(=O)OC3CCCC3)cc12 [zafirlukast]
- grade 3 or higher adverse events [1]: no grade 3 or higher adverse events reported
- hemorrhage [1]: no cases of hemorrhage reported
- toxicity considered possibly related to zafirlukast [1]: headache (grade 1)
- mean decrease of tumor volume relative to cisplatin-gemcitabine alone (OVCAR8 tumors [2]; 30 mg/kg zafirlukast daily added to 5 mg/kg cisplatin and 120 mg/kg gemcitabine weekly, after 4 weeks): 38%
- decrease in tumor volume compared to the vehicle control (OVCAR8 tumors [2]; zafirlukast plus cisplatin and gemcitabine, end of the study): 83%
- OVCAR8 cell viability, time course (OVCAR8 cells): minimally altered
- change in thiol isomerase expression [3]: No significant change
- decrease of Gab1 phosphorylation (Gab1; 10 μM, 1 hour, then EGF, OVCAR8): 37%
- Gab1 phosphorylation decreased to (Gab1; all other time points and concentrations (10 μM 4 hours; 30 μM 1 and 4 hours)): ≤ 5%
- CA-125 response (CA-125; 40 mg twice daily, four women): None of the women demonstrated a decrease in CA-125
- mean change in CA-125 (CA-125; following 40 mg twice daily, 0.036 prior to treatment): 0.015 U/mL per day
- mean CA-125 doubling time (CA-125; following 40 mg twice daily, 29.8 days prior to treatment): 85.69 days
- effects on the LTR2 receptor (LTR2 receptor): minimal effects
- IC50 (HEK293 cell line): > 100 µM
- peak plasma concentration [4]: ~ 3 μM
- lung metastasis score (scale 0–4) (OVCAR8 tumors [5]; 32 days, control group 2.5): 0.25
- mean decrease in tumor volume compared to controls (OVCAR8 tumors [5]; day 32): 42%
- Factor Xa generation [6]: dose dependent decrease
- decrease of EGFR phosphorylation (EGFR; 10 μM, 1 hour): 18%
- decrease of EGFR phosphorylation (EGFR; 10 μM, four hours): 39%
- decrease of EGFR phosphorylation (EGFR; 30 μM, 1 hour): 27%
- decrease of EGFR phosphorylation (EGFR; 30 μM, four hours): 52%
- tolerability of the 40 mg dose [7]: well tolerated

Molecule: PACMA-31
- OVCAR8 cell viability, time course (OVCAR8 cells): minimally altered
- inhibition of EGFR activation (EGFR; OVCAR8, Figure 4B): inhibited EFGR activation in a concentration-dependent manner

Molecule: CC(C)(O)c1ccccc1CC[C@@H](SCC1(CC(=O)O)CC1)c1cccc(/C=C/c2ccc3ccc(Cl)cc3n2)c1 [montelukast]
- inhibition of ERp5 (ERp5): inhibited all four thiol isomerases albeit with less potency
- inhibition of ERp57 (ERp57): inhibited all four thiol isomerases albeit with less potency
- inhibition of ERp72 (ERp72): inhibited all four thiol isomerases albeit with less potency
- inhibition of PDI (PDI): inhibited all four thiol isomerases albeit with less potency
- effects on the LTR2 receptor (LTR2 receptor): minimal effects
- potency at inhibiting the LTR1 receptor, times more potent than zafirlukast (LTR1 receptor): 2–3 times
